Results collected from several papers.

Cn1cc2c3c1C(=O)C(N)=CC3=NCC2 — CC50 (HepG2; cell growth or viability, MTT; 72 h): 2 µM
COc1ccc([C@@]23Oc4cc(OC)cc(OC)c4[C@@]24NC(C)=N[C@@]4(O)[C@H](C(=O)N(C)OC)[C@H]3c2ccccc2)cc1 — half-life (metabolic stability; human, liver microsomes): 120 min
CNC(C)Cc1ccc2n[se]nc2c1 (stereo not drawn) — half-life (metabolic stability; human, liver microsomes; 0.5 µM): > 150 min
Cn1cc2c3c1C(=O)C(N)=CC3=[N+](C)CC2 — CC50 (HepG2; cell growth or viability, MTT; 72 h): 1 µM
NCCNC(=O)O[C@H]1CCC[C@@]2(C1)OOC1(O2)C2CC3CC(C2)CC1C3 (stereo partly drawn) — MRT(0-inf) (male CD-1 mouse, plasma; intravenous, 3 mg/kg): 35.2 min
CNC(C)Cc1ccc2c(c1)OCO2 (stereo not drawn) — half-life (metabolic stability; human, liver microsomes; 0.5 µM): > 150 min
COCC1=N[C@@]2(O)[C@H](C(=O)N(C)OC)[C@@H](c3ccccc3)[C@]3(c4ccc(OC)cc4)Oc4cc(OC)cc(OC)c4[C@]23N1 — half-life (metabolic stability; human, liver microsomes; 1 µM, pH 7.4): 24.8 min
CC(C)(N)CNC(=O)O[C@H]1CCC[C@@]2(C1)OOC1(O2)C2CC3CC(C2)CC1C3 (stereo partly drawn) — MRT(0-inf) (male CD-1 mouse, plasma; intravenous, 3 mg/kg): 32.5 min
CN1CCN(S(=O)(=O)c2cc([N+](=O)[O-])ccc2N(CCOS(C)(=O)=O)CCOS(C)(=O)=O)CC1 — MRT(0-inf) (female SCID mouse, plasma; intraperitoneal, 25 mg/kg): 25.2 min
